Screening results as filed in PubChem.
Kir21 block: inhibitors of mouse Kir2.1 inward-rectifier potassium channel. actives 0.85% (n = 310,000). B-score at 10 µM. P35561. HEK293-Kir2.1, FluxOR thallium flux fluorescence; active compounds read low;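 active = fluorescence ratio B-score at or below minus 3 SD of library scores, with starting-brightness B-score within 2 SD, cut at about -4.2 in these data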;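 also: channel flux triggered by added potassium and thallium sulfate stimulus; B-score of peak minus minimum fluorescence over baseline after thallium stimulus; more negative B-score means stronger Kir2.1 block with less thallium influx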
KCNQ1 act: human KCNQ1 channel potentiation or activation; P51787; CHO-K1 KCNQ1, thallium flux FluxOR fluorescence; active compounds read high; B-score at 10 µM; actives 0.35% (n = 310,000);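 active = fluorescence ratio B-score, a plate-corrected score, at least three library SD, with initial intensity B-score within 5 SD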
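Assay system: stable KCNQ1 CHO-K1 line; medium: assay buffer, equal DMSO in all wells; timing: 90 min dye loading and 20 min compound exposure, both at room temperature; technique: kinetic FluxOR thallium fluorescence, 10-s 1-Hz baseline, 110-s post-stimulus read; read-out basis: B score of baseline-normalized fluorescence ratio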
KCNK3 block: human KCNK3 channel inhibition, primary screen | actives 0.84% (n = 340,000) | CHO-KCNK3 thallium flux, FluxOR fluorescence; active compounds read low | B-score at 10 µM | AID 602410 | O14649;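 active = B-score under library mean minus 4 SD, starting fluorescence ratio at most library mean plus 5 SD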;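 also: more negative B-score means stronger inhibition of thallium flux through KCNK3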
hERG rescue: shields human hERG channel from block by proarrhythmic agents; Q12809; CHO-hERG, FluxOR thallium flux, dofetilide IC70 present; activation (rescue from dofetilide block), less the hit threshold, % at 10 µM; actives 0.51% (n = 310,000); AID 1511;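 active = activation above the mean of controls blocked by dofetilide plus 5 SD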;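 also: thallium influx through hERG after potassium depolarization seen as dye fluorescence rise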
Target sequence (Q12809 whole entry, looked up): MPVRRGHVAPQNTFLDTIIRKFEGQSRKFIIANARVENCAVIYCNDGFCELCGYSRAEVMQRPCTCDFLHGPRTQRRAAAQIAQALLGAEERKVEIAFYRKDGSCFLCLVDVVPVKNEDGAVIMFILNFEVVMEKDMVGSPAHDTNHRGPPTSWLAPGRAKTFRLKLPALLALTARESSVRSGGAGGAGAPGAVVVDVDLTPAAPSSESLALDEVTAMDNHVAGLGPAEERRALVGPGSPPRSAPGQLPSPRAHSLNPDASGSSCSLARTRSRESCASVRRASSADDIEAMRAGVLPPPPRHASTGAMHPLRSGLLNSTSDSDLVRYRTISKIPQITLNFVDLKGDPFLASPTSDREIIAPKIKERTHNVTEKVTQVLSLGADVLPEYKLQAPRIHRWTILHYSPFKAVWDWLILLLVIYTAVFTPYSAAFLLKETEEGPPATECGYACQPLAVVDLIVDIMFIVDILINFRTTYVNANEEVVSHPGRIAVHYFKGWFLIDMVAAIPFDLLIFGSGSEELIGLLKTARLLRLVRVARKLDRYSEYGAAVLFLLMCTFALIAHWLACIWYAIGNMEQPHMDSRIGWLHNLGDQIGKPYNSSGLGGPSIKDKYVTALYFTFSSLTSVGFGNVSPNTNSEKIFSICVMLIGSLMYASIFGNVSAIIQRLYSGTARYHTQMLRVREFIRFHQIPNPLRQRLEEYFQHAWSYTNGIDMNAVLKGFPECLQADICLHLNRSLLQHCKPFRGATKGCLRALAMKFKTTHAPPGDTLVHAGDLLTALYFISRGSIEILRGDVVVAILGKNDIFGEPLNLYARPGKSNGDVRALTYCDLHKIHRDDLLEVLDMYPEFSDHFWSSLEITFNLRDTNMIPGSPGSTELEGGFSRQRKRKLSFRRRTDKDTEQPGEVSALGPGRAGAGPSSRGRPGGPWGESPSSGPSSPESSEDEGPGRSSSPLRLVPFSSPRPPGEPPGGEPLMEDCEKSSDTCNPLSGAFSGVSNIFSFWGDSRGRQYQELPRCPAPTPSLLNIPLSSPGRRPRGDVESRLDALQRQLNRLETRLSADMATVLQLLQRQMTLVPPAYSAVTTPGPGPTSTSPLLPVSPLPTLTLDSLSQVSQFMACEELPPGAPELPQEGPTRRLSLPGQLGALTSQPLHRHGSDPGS
KCNK9 inh: blocks the human KCNK9 two-pore domain potassium channel; actives 1.2% (n = 310,000); AID 488922; HEK293 KCNK9, FluxOR thallium flux fluorescence; active compounds read low; B-score at 10 µM;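 active = ratio B-score over 3 SD below the library mean, with starting fluorescence within 5 SD of its mean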;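 also: negative B-score means less thallium flux so channel inhibition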
KCNQ1 inh: inhibitors of human KCNQ1 potassium channel; P51787; CHO-K1 KCNQ1, FluxOR thallium flux fluorescence; active compounds read high; B-score at 10 µM; actives 1.3% (n = 310,000); AID 2642;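 active = compounds whose thallium flux B-score, printed positive for inhibition, exceeds three library SD while starting fluorescence stays within three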;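 also: channel opened by potassium depolarization with thallium stimulus after 20 min compound exposure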
KCNQ1 inh valid: confirmation of human KCNQ1 potassium channel inhibitors; shares compounds with KCNQ1 inh; KCNQ1 cell line, FluxOR thallium flux fluorescence; inhibition, % at 10 µM; actives 93% (n = 1,600); AID 588353;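 active = primary screen active, with duplicate mean exceeding buffer control mean plus 3 SD of buffer wells, cut at about 28% in these data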
CHO KCNQ1 ctr: activity in parental CHO cells lacking KCNQ1. shares compounds with KCNQ1 inh. parental CHO-K1, FluxOR thallium flux fluorescence ratio; active compounds read low; zero means no signal rise above baseline. fluorescence ratio (Tl flux) at 10 µM. actives 21% (n = 1,600). AID 588366;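 active = mean of duplicate thallium-flux fluorescence ratios in parental host cells more than 5 SD below the buffer control mean, cut at about 0.38 in these data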;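 also: ratio is peak minus minimum fluorescence divided by baseline fluorescence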
KCNQ1 APC inh: human KCNQ1 inhibition validated by electrophysiology; calls only at 10 µM; actives 20% (n = 490); AID 624120; shares compounds with KCNQ1 inh; KCNQ1-CHO cells, automated patch clamp current;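 active = KCNQ1 current drop exceeding 3 SD of negative control wells, seen in both duplicate runs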;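 also: steady state current during a 2 s step from -80 to +40 mV; negative values mean current inhibition and positive values mean potentiation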
KCNQ2 spec: KCNQ1 inhibitor that also blocks rat KCNQ2 channel. KCNQ2 cells, FluxOR thallium flux fluorescence. AID 651746. inhibition, % at 10 µM. shares compounds with KCNQ1 inh. actives 71% (n = 1,600);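 active = mean percent inhibition of the KCNQ2 thallium signal more than 5 SD above the buffer-only control wells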;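 also: KCNQ2 expressed in CHO cells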
KCNQ1 KCNE1 spec: KCNQ1 inhibitor that also blocks human KCNQ1/KCNE1 channel. actives 77% (n = 1,600). KCNQ1/KCNE1 cells, FluxOR thallium flux fluorescence. inhibition, % at 10 µM. shares compounds with KCNQ1 inh. AID 652147;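 active = mean percent inhibition of duplicate wells above the buffer-only control mean plus 3 SD of those controls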
KCNK9 block conf: human KCNK9 inhibitor confirmation. shares compounds with KCNK9 inh. HEK293 KCNK9 cells, FluxOR thallium flux fluorescence. inhibition, % at 10 µM. actives 43% (n = 4,900). AID 492992;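 active = thallium signal inhibited by more than 5 SD of the compound-free buffer control wells, on both duplicate plates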
Kir2-1 spec: selectivity of KCNK9 modulators against mouse Kir2.1; shares compounds with KCNK9 inh; Kir2.1 cells, FluxOR thallium flux fluorescence; inhibition, % at 10 µM; actives 4% (n = 4,900);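 active = thallium signal drop more than 5 SD beyond the mean of the no-compound control wells, seen in both duplicate plates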;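 also: signal is fluorescence rise after thallium addition divided by baseline fluorescence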
HEK293 Tl ctr: second check of KCNK9 modulator effects in non-induced HEK293 cells. FluxOR thallium flux. AID 492997. shares compounds with KCNK9 inh. inhibition, % at 10 µM. actives 40% (n = 4,900);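 active = thallium signal drop beyond 5 SD of the untreated control mean, on both duplicate plates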
KCNK3 inh conf: confirmation of human KCNK3 two-pore domain potassium channel inhibitors | shares compounds with KCNK3 block | CHO-KCNK3 thallium flux, FluxOR fluorescence; 0% buffer, 100% carvedilol maximal block | ratio percent of control, % at 10 µM | actives 99% (n = 2,400);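 active = ratio percent of control, averaged over triplicates, above buffer control mean plus 5 SD, cut at about 64% in these data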;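 also: ratio is the fluorescence rise from min to max over baseline after thallium stimulus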
KCNK3 uninduced: activity in cells without induced KCNK3 expression; shares compounds with KCNK3 block; non-induced KCNK3 parental cells, FluxOR thallium flux; active compounds read low; thallium flux ratio (lower = more inhibition) at 10 µM; actives 40% (n = 2,400);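 active = thallium flux ratio, averaged over three wells, more than 5 SD below the buffer control mean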;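 also: host cells are CHO cells without KCNK3 induction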
Large screens that a line does not name were inactive (follow-up assays come after a bar, where shown). Shown are actives, neighbours in structure and some others; about 3.7% of the full set was active somewhere.

CCN(CC)S(=O)(=O)c1cc(NC(=O)C2CCN(c3ncnc4sc(C)c(C)c34)CC2)ccc1Cl	KCNK3 block -9.55, KCNQ1 inh 6 | KCNQ1 inh valid 58.0 | CHO KCNQ1 ctr inactive | KCNQ2 spec 72.0% | KCNQ1 KCNE1 spec 95.0% | KCNK3 inh conf 102.0 | KCNK3 uninduced 0.157
CC(C)Oc1cccc(C(=O)C2CCCN(C(=O)c3ccsc3)C2)c1 (configuration not stated)	none | KCNK9 block conf inactive | Kir2-1 spec inactive | HEK293 Tl ctr inactive
CCOC(=O)N1CCC(n2c(SCC(=O)Nc3ccccc3OC)nc3ccccc3c2=O)CC1	KCNK3 block -8.91, KCNQ1 inh 6 | KCNQ1 inh valid 82.0 | CHO KCNQ1 ctr 0.379 | KCNQ2 spec 109.0% | KCNQ1 KCNE1 spec 136.0% | KCNK9 block conf inactive | Kir2-1 spec inactive | HEK293 Tl ctr inactive | KCNK3 inh conf 109.7 | KCNK3 uninduced 0.151
O=C1NC(=Nc2ccccc2Cl)S/C1=C\c1cc([N+](=O)[O-])ccc1O	KCNK3 block -13.6, KCNQ1 inh 23 | KCNQ1 inh valid 197.0 | CHO KCNQ1 ctr 0.17 | KCNQ2 spec 166.0% | KCNQ1 KCNE1 spec active | KCNK3 inh conf 169.0 | KCNK3 uninduced 0.033
Cc1ccc(-c2csc3ncn(CC(=O)N4CCOCC4)c(=O)c23)cc1C	none
CCCCNC(=S)N1CCn2cccc2C1c1ccc(F)cc1 (configuration not stated)	KCNK3 block -9.7, KCNK9 inh -13.6, KCNQ1 inh 6 | KCNQ1 inh valid 92.5 | CHO KCNQ1 ctr inactive | KCNQ1 APC inh inactive | KCNQ2 spec 81.3% | KCNQ1 KCNE1 spec 70.5% | KCNK9 block conf 55.5% | Kir2-1 spec inactive | HEK293 Tl ctr 41.0% | KCNK3 inh conf 134.0 | KCNK3 uninduced 0.147
Cc1cc(N2CCN(c3nc(-c4ccccc4)cs3)CC2)c2ccccc2n1	KCNK3 block -13.9, KCNQ1 inh 7 | KCNQ1 inh valid 129.5 | CHO KCNQ1 ctr inactive | KCNQ1 APC inh inactive | KCNQ2 spec 106.7% | KCNQ1 KCNE1 spec 195.0% | KCNK3 inh conf 136.0 | KCNK3 uninduced 0.131
O=C(CCCOc1ccc(Cl)cc1Cl)N1CCCc2ccccc21	KCNK3 block -11.5, KCNQ1 inh 8 | KCNQ1 inh valid 112.5 | CHO KCNQ1 ctr inactive | KCNQ1 APC inh inactive | KCNQ2 spec 92.0% | KCNQ1 KCNE1 spec 167.0% | KCNK9 block conf inactive | Kir2-1 spec inactive | HEK293 Tl ctr 33.0% | KCNK3 inh conf 122.3 | KCNK3 uninduced 0.144
O=c1cnc2cc([N+](=O)[O-])ccc2[nH]1	none
CC1CC(NC(=O)c2cc3c(=O)n4ccccc4nc3n2C)CC(C)(C)C1 (configuration not stated)	KCNK3 block -9.23, KCNQ1 inh 6 | KCNQ1 inh valid 38.5 | CHO KCNQ1 ctr inactive | KCNQ2 spec 101.0% | KCNQ1 KCNE1 spec inactive | KCNK3 inh conf 95.7 | KCNK3 uninduced inactive
CC(C)(C)c1cc(OS(C)(=O)=O)ccc1O	none
FC(F)(F)Sc1ccc(NC(=S)NCc2ccccc2)cc1	KCNQ1 inh 7 | KCNQ1 inh valid 78 | CHO KCNQ1 ctr inactive | KCNQ2 spec inactive | KCNQ1 KCNE1 spec inactive
C=CCNc1nc(-c2c(C)nc3sccn23)cs1	none
Fc1cccc(NC(=S)NC2CCCCCCC2)c1	KCNQ1 inh 8 | KCNQ1 inh valid 105 | CHO KCNQ1 ctr inactive | KCNQ1 APC inh active | KCNQ2 spec 75% | KCNQ1 KCNE1 spec 88%
O=C1CCCc2nc(N3CCN(C(c4ccccc4)c4ccccc4)CC3)ncc21	KCNK3 block -8.76, KCNQ1 inh 8 | KCNQ1 inh valid 96.5 | CHO KCNQ1 ctr inactive | KCNQ1 APC inh inactive | KCNQ2 spec 108.0% | KCNQ1 KCNE1 spec 165.0% | KCNK3 inh conf 119.3 | KCNK3 uninduced 0.145
O=C(c1ccc(S(=O)(=O)N2CCCC2)cc1)N1CCN(c2ccccc2)CC1	none
CC1=Nc2ccccc2/C1=C/c1sc(=S)n(-c2cccc(C(=O)O)c2)c1O	KCNK3 block -11.4, KCNQ1 inh 15 | KCNQ1 inh valid 105.5 | CHO KCNQ1 ctr 0.342 | KCNQ2 spec inactive | KCNQ1 KCNE1 spec inactive | KCNK3 inh conf 145.3 | KCNK3 uninduced 0.114
Cc1cccc(NC(=O)c2ccc(COc3ccc(Cl)cc3Cl)o2)n1	none | KCNK9 block conf inactive | Kir2-1 spec inactive | HEK293 Tl ctr inactive
CC(NC(=O)CCNS(=O)(=O)c1cccc2nonc12)c1ccccc1 (configuration not stated)	none
